# Source: PMC7138454 (Journal of medicinal chemistry, 2014)
# Target: OXE receptor (Homo sapiens, UniProt Q8TDS5)
# Test: Agonist activity: calcium mobilization in neutrophils by the compound itself
# Assay type: cell-based
# Summary of the method: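 Neutrophils were isolated by dextran sedimentation, Ficoll centrifugation and hypotonic lysis, then loaded with indo-1 AM. In PBS with Ca++ 1.8 mM and Mg++ 1 mM (final, added 5 min before), cells sat in a stirred cuvette at 37 °C. Fluorescence was read at excitation 331 nm and emission 410 nm. After a stable baseline, DMSO vehicle or test compound was added, and 2 min later 5-oxo-ETE (10 nM final). Digitonin (0.1% final) gave maximal fluorescence.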
# Sequence of OXE receptor (Q8TDS5 whole entry): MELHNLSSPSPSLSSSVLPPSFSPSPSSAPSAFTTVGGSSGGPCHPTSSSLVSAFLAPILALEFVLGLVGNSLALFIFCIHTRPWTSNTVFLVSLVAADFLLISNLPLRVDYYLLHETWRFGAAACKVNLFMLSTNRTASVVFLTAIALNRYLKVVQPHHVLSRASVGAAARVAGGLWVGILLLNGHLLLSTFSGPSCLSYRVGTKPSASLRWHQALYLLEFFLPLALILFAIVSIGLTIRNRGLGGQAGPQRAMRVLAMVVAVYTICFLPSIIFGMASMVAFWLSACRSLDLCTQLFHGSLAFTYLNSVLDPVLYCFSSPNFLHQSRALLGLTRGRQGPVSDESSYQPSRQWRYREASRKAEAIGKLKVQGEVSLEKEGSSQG
structure (smiles),measurement,value
CCCCCCc1nc2ccccc2cc1C(=O)CCCC(=O)O [quinoline derivative],Agonist activity (calcium mobilization by the compound itself),did not act as an agonist
